One test relates to HaCaT. Briefly: Cytotoxicity against human HaCaT cells.
The test system of test [1] is CCRF-CEM. Briefly: Growth inhibition of human CCRF-CEM cells at 10 uM after 2 days by MTT assay. In kind it is functional. The note with it: 48 h.
Test [2] deals with HCT-116. Briefly: Growth inhibition of human HCT116 cells at 10 uM after 2 days by MTT assay. The class given is functional. The note with it: HCT-116, 48 h.
Test [3] deals with CCRF-CEM. Briefly: Growth inhibition of human CCRF-CEM cells after 2 days by MTT assay. In kind it is functional. The note with it: 48 h.
Test [4] concerns HCT-116. Briefly: Growth inhibition of human HCT116 cells after 2 days by MTT assay. In kind it is functional. The note with it: HCT-116, 48 h. In outline: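 HCT116 colorectal carcinoma cells from KCLB/ATCC were grown in RPMI 1640/DMEM with 10% heat-inactivated FBS at 37 °C and 5% CO₂. Cells were seeded at 5 × 10⁴ cells/ml and exposed in duplicate to a range of concentrations for two days. MTT dye was added for up to 4 h at 37 °C, formazan was solubilized overnight at room temperature, and A570 gave GI₅₀.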
(In general: Tetrazolium assays rely on reduction of a dye to a coloured formazan, in cell work by metabolically active cells.)

The compound `O=C(O)c1cc(NCc2cc(O)ccc2O)ccc1O` [LAVENDUSTIN C] showed a half-maximal inhibitory concentration (IC50) in the test on HaCaT greater than 100 µM.

Take `COC(=O)c1cc(-n2cc(-c3ccc(OC)cc3)nn2)ccc1O`: the inhibition at 10 µM with CCRF-CEM [1] came out at 16%; with HCT-116 [2], 6%.

For the compound `O=C(O)c1cc(-n2cc(-c3cccc(O)c3)nn2)ccc1O`, the inhibition at 10 µM in the test with CCRF-CEM [1] is 3%; in the test on HCT-116 [2], 5%.

With `COC(=O)c1cc(-n2cc(-c3cc(OC)ccc3OC)nn2)ccc1O`, the results for the inhibition at 10 µM in the test with CCRF-CEM [1] and with HCT-116 [2] were 3% and 6%, respectively.

`COC(=O)c1cc(-n2cc(-c3cccc(O)c3)nn2)ccc1O`: the figures for the inhibition at 10 µM in the test on CCRF-CEM [1] and with HCT-116 [2] were 5% and 6%, respectively.

Consider `O=C(OCCCc1ccccc1)c1cc(-n2cc(-c3cccc(O)c3)nn2)ccc1O`, for which the inhibition at 10 µM in the test on CCRF-CEM [1] came out at 9%; in the test on HCT-116 [2], 11%.

Turning to `COC(=O)c1cc(-n2cc(-c3cc(OC)cc(OC)c3)nn2)ccc1O`, the inhibition at 10 µM with CCRF-CEM [1] and in the test on HCT-116 [2] was 3% in each case.

For `O=C(NCCc1ccc(F)cc1)c1cc(-n2cc(-c3cc(O)ccc3O)nn2)ccc1O`, the inhibition at 10 µM in the test with CCRF-CEM [1] is 15%; in the test on HCT-116 [2] it was 18%.

Take `O=C(OCCCc1ccccc1)c1cc(-n2cc(-c3cc(O)ccc3O)nn2)ccc1O`: the results for the GI50 in the test on CCRF-CEM [3] and with HCT-116 [4] were 0.93 µM and 20.4 µM, respectively. The inhibition at 10 µM came out at 81% with CCRF-CEM [1] and 39% in the test with HCT-116 [2].

In the case of `O=C(Nc1cccc(C(F)(F)F)c1)c1cc(-n2cc(-c3cccc(O)c3)nn2)ccc1O`, the figures for the inhibition at 10 µM in the test with CCRF-CEM [1] and with HCT-116 [2] were 13% and 25%, respectively.

As to `COc1cc(OC)cc(-c2cn(-c3ccc(O)c(C(=O)OCCCc4ccccc4)c3)nn2)c1`, the inhibition at 10 µM with CCRF-CEM [1] worked out at 8%; with HCT-116 [2], 19%.

`COc1ccc(OC)c(-c2cn(-c3ccc(O)c(C(=O)NCCc4ccc(F)cc4)c3)nn2)c1`: the values for the GI50 with CCRF-CEM [3] and in the test with HCT-116 [4] were 22.9 µM and 13.6 µM, respectively. Further, the results for the inhibition at 10 µM with CCRF-CEM [1] and in the test with HCT-116 [2] were 35% and 44%, respectively.

As to `COc1ccc(-c2cn(-c3ccc(O)c(C(=O)O)c3)nn2)cc1`, the values for the inhibition at 10 µM in the test on CCRF-CEM [1] and with HCT-116 [2] were 9% and 8%, respectively.

Consider `COc1cc(OC)cc(-c2cn(-c3ccc(O)c(C(=O)NCCc4ccc(F)cc4)c3)nn2)c1`, for which the GI50 in the test on CCRF-CEM [3] is greater than 100 µM; in the test on HCT-116 [4] it was 16.1 µM. The inhibition at 10 µM in the test on CCRF-CEM [1] was found to be 35%; with HCT-116 [2], 43%.

As for `COc1ccc(-c2cn(-c3ccc(O)c(C(=O)NCCc4ccc(F)cc4)c3)nn2)cc1`, the figures for the concentration for 50% growth inhibition (GI50) with CCRF-CEM [3] and with HCT-116 [4] were greater than 100 µM and 12.5 µM, respectively. The inhibition at 10 µM in the test with CCRF-CEM [1] stood at 21%; in the test with HCT-116 [2], 62%.

Turning to `COc1cc(OC)cc(-c2cn(-c3ccc(O)c(C(=O)O)c3)nn2)c1`, the figures for the inhibition at 10 µM in the test on CCRF-CEM [1] and in the test with HCT-116 [2] were 9% and 2%, respectively.

For the compound `COc1ccccc1-c1cn(-c2ccc(O)c(C(=O)Nc3cccc(C(F)(F)F)c3)c2)nn1`, the concentration for 50% growth inhibition (GI50) in the test with CCRF-CEM [3] is 10.5 µM; with HCT-116 [4], 7.92 µM. Moreover, the inhibition at 10 µM in the test with CCRF-CEM [1] worked out at 65%; with HCT-116 [2] it was 61%.

Take `COC(=O)c1cc(-n2cc(-c3ccccc3OC)nn2)ccc1O`: the inhibition at 10 µM was 6% with CCRF-CEM [1] and 8% in the test on HCT-116 [2].

As for `COC(=O)c1cc(-n2cc(-c3cc(O)ccc3O)nn2)ccc1O`, the GI50 in the test on CCRF-CEM [3] is 13.9 µM; in the test on HCT-116 [4] it was greater than 100 µM. In addition, the results for the inhibition at 10 µM in the test with CCRF-CEM [1] and in the test with HCT-116 [2] were 52% and 15%, respectively.

With `COc1cccc2c1C(=O)c1c(O)c3c(c(O)c1C2=O)C[C@@](O)(C(=O)CO)C[C@@H]3O[C@H]1C[C@H](N)[C@H](O)[C@H](C)O1` [DOXORUBICIN], the concentration for 50% growth inhibition (GI50) was determined as 0.02 µM with CCRF-CEM [3] and 0.4 µM in the test with HCT-116 [4].

On to `COc1ccc(OC)c(-c2cn(-c3ccc(O)c(C(=O)Nc4cccc(C(F)(F)F)c4)c3)nn2)c1`, for which the GI50 was greater than 100 µM with CCRF-CEM [3] and 12.9 µM in the test with HCT-116 [4]. Further, the inhibition at 10 µM in the test on CCRF-CEM [1] came out at 15%; with HCT-116 [2], 46%.

As to `COc1ccc(-c2cn(-c3ccc(O)c(C(=O)Nc4cccc(C(F)(F)F)c4)c3)nn2)cc1`, the results for the inhibition at 10 µM with CCRF-CEM [1] and with HCT-116 [2] were 12% and 9%, respectively.

Turning to `COc1ccccc1-c1cn(-c2ccc(O)c(C(=O)NCCc3ccc(F)cc3)c2)nn1`, the inhibition at 10 µM in the test on CCRF-CEM [1] is 11%; in the test with HCT-116 [2], 23%.

Take `COc1ccc(-c2cn(-c3ccc(O)c(C(=O)OCCCc4ccccc4)c3)nn2)cc1`: the inhibition at 10 µM came out at 5% in the test with CCRF-CEM [1] and 12% with HCT-116 [2].

`COc1cc(OC)cc(-c2cn(-c3ccc(O)c(C(=O)Nc4cccc(C(F)(F)F)c4)c3)nn2)c1`: the GI50 in the test on CCRF-CEM [3] came to 6.41 µM; in the test with HCT-116 [4], 4.37 µM. The inhibition at 10 µM with CCRF-CEM [1] was found to be 73%; in the test with HCT-116 [2], 62%.

`COc1ccccc1-c1cn(-c2ccc(O)c(C(=O)OCCCc3ccccc3)c2)nn1`: the inhibition at 10 µM in the test with CCRF-CEM [1] was 4%; with HCT-116 [2] it was 7%.

`O=C(NCCc1ccc(F)cc1)c1cc(-n2cc(-c3cccc(O)c3)nn2)ccc1O`: the values for the GI50 with CCRF-CEM [3] and in the test on HCT-116 [4] were 22.8 µM and greater than 100 µM, respectively. This compound showed an inhibition at 10 µM with CCRF-CEM [1] of 35%.

With `COc1ccc(OC)c(-c2cn(-c3ccc(O)c(C(=O)O)c3)nn2)c1`, the inhibition at 10 µM in the test with CCRF-CEM [1] was determined as 9%.

`COc1ccc(OC)c(-c2cn(-c3ccc(O)c(C(=O)OCCCc4ccccc4)c3)nn2)c1`: the inhibition at 10 µM with CCRF-CEM [1] came out at 5%; in the test with HCT-116 [2] it was 13%.

For the compound `COc1ccccc1-c1cn(-c2ccc(O)c(C(=O)O)c2)nn1`, the inhibition at 10 µM in the test on CCRF-CEM [1] stood at 9%; in the test with HCT-116 [2], 4%.

A word on the IC50: it is the concentration at which inhibition is half-maximal. Broadly, the inhibition is the relative decrease from the control value, in per cent. A higher inhibition goes with strong suppression. The GI50 is the concentration at which growth is held to half of that of the control.
